Compound activity from PubChem.
This is a sample that favours compounds with a hit; in the whole collection about 4.7% have one here.
MPTP block – mitochondrial permeability transition pore inhibitors, primary screen, biochemical, isolated mouse mitochondria, absorbance. Ca2+ swelling absorbance, 30 min. inhibition, % at 10 µM. 360,000 compounds, 1.4% hits. AID 602449, 2012;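 active = inhibition of 50% or more, scaled per plate between neutral and stimulator controls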;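 also: 0% = DMSO wells given calcium and 100% = 1 mM EGTA wells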
SKN-1 inh – suppressors of acrylamide-induced Pgst-4::GFP reporter in worms, primary screen, SKN-1 inhibitor project, whole organism, uHTS, GFP/RFP fluorescence ratio, strain VP596. C. elegans VP596 Pgst-4::GFP/RFP ratio, 24 h. inhibition, % at 21.8 µM. 360,000 compounds, 0.49% hits;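 active = interference check ratio from 0.5 to 1.5 plus GFP to RFP signal ratio inhibition reaching or exceeding a fixed threshold, cut at about 30% in these data, passing the limit was not always enough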
ADAM17 inh – ADAM17 inhibitors, primary screen, biochemical, QFRET. 370,000 compounds, 0.83% hits. recombinant ADAM17, EDANS/DABCYL FRET peptide cleavage. inhibition, % at 6.95 µM. Disintegrin and metalloproteinase domain-containing protein 17 (Homo sapiens), P78536;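 active = inhibition above the mean of compounds lying between control limits plus 3 SD, set per campaign, cut at about 8.5% in these data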;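 also: 0% = DMSO-only wells as the low control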
GRIN3A LBD mod – binders of NR3A ligand-binding domain, primary screen, biophysical, differential scanning fluorimetry, uHTS; Tm shift relative to glycine control, % at 25 µM; NR3A LBD differential scanning fluorimetry, Tm shift; 0% = protein alone, 100% = glycine-bound protein; 340,000 compounds, 2.5% hits;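 active = melting temperature shift of at least 10% of the positive control shift, at one fixed dose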
ADAM10 inh – human ADAM10 inhibitors, primary screen, biochemical, QFRET, HTS | Disintegrin and metalloproteinase domain-containing protein 10 (Homo sapiens), O14672 | recombinant ADAM10, EDANS/DABCYL FRET peptide cleavage, 3 h | inhibition, % at 7 µM | 370,000 compounds, 0.62% hits | AID 720582, 2013;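 active = inhibition above a per-campaign cutoff equal to the mean of compounds falling between control-based bounds plus 3 SD, cut at about 20% in these data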;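 also: 0% = DMSO wells while the 100% control is not disclosed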
Target sequence (O14672 214-748 limits assumed): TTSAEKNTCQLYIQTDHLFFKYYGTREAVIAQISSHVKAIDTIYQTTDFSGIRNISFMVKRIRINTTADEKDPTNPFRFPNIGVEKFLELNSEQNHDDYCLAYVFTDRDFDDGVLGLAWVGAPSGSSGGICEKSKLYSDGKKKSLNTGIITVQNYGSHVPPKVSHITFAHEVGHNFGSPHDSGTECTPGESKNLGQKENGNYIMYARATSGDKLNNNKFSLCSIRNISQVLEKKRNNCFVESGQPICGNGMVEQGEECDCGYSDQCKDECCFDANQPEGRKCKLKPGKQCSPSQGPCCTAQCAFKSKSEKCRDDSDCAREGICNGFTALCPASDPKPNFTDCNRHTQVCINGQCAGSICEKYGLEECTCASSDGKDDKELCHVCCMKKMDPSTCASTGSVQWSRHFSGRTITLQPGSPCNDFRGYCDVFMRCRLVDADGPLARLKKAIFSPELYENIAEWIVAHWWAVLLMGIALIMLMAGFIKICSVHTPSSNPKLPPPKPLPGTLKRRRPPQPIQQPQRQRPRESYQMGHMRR
MT1-MMP act inh – blockers of MT1-MMP proenzyme processing, primary screen, HT1080 RFP-PRO-GFP cells, GFP/RFP fluorescence; GFP/RFP ratio fluorescence, overnight; percent of plate control window, DMSO zero; GFP/RFP ratio change, % at 20 µM; 360,000 compounds, 0.061% hits; AID 651647, 2012;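 active = GFP/RFP ratio change of at least 30% with cell ATP level not reduced by more than half and red fluorescence within 50% of control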
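Assay system: RFP-PRO-GFP reporter HT1080 cells; read-out basis: GFP/RFP fluorescence ratio; benchmarks: DMSO wells and RFP-L50D-GFP cells; doses: 20 µM single dose, 1% DMSO; schedule: overnight cell settling, then overnight compound exposure, 37 °C, 5% CO2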
ADAM10 counter – ADAM10 inhibitors, counter-screen for ADAM17 exosite inhibitor project, biochemical, FRET, human ADAM10. shares compounds with ADAM17 inh. recombinant ADAM10, EDANS/DABCYL FRET peptide cleavage, 3 h. inhibition, % at 6.95 µM. 2,900 compounds, 47% hits;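 active = mean inhibition over the triplicate runs exceeds the activity threshold set in the earlier primary screen, cut at about 20% in these data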;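 also: 0% = DMSO wells and 100% = marimastat wells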
ADAM17 confirm – ADAM17 inhibitors, hit retest, confirmation, biochemical, QFRET peptide cleavage | inhibition, % at 6.95 µM | 2,900 compounds, 65% hits | recombinant ADAM17, EDANS/DABCYL QFRET peptide cleavage | shares compounds with ADAM17 inh;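 active = mean inhibition across replicates above the hit cutoff set in the primary screen, cut at about 8.5% in these data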;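 also: 0% = DMSO wells and 100% = marimastat wells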
Starred values were filed as active, the others as inactive.

How did NC(=S)N/N=C/c1ccccc1O do in these assays?
MPTP block: 1; SKN-1 inh: -8; ADAM17 inh: -52; GRIN3A LBD mod: -11; ADAM10 inh: -144; MT1-MMP act inh: 3

How did Cc1cc(C)c(OCC(=O)NCC2COc3ccccc3O2)c(C)c1 (configuration not stated) do in these assays?
MPTP block: 0; SKN-1 inh: 1; ADAM17 inh: 15*; GRIN3A LBD mod: 0; ADAM10 inh: 11; MT1-MMP act inh: 0; ADAM10 counter: 9; ADAM17 confirm: 5

How did O=C1[C@H]2[C@@H](c3ccc(C(F)(F)F)cc3)N[C@]3(CCCN(Cc4ccc(F)cc4)C3=O)[C@H]2C(=O)N1Cc1ccccc1 do in these assays?
MPTP block: -1; SKN-1 inh: 4; ADAM17 inh: 8.9*; ADAM10 inh: 20; MT1-MMP act inh: 3; ADAM10 counter: 24*; ADAM17 confirm: 13*

What do the screens show for `CCc1ccc(NC(=O)C2=CC(c3ccc(OC)cc3)=NS(=O)(=O)N2C)cc1`?
MPTP block: 2; SKN-1 inh: 6; ADAM17 inh: 9.2*; GRIN3A LBD mod: -1; ADAM10 inh: 11; MT1-MMP act inh: 5; ADAM10 counter: 24*; ADAM17 confirm: 15*

What do the screens show for `Nc1ccc(CNC(=O)c2cc3cc(Cl)ccc3nc2N)cc1`?
MPTP block: 17; SKN-1 inh: 13; ADAM17 inh: -29; ADAM10 inh: -126; MT1-MMP act inh: 11

How did CC(=O)Nc1ccc(/C=C2/Sc3ccccc3C2=O)cc1 do in these assays?
MPTP block: 2; SKN-1 inh: 11; GRIN3A LBD mod: 5; MT1-MMP act inh: 8

What do the screens show for `COc1ccccc1NS(=O)(=O)c1cccc(C(=O)NCC(c2ccco2)N2CCCC2)c1` (configuration not stated)?
MPTP block: 1; SKN-1 inh: -11; ADAM17 inh: -1; GRIN3A LBD mod: 0; ADAM10 inh: -11; MT1-MMP act inh: 2

How did Cc1cccc(C2(c3cccc(C)c3)OC(=O)c3ccccc32)c1 do in these assays?
MPTP block: 0; SKN-1 inh: -6; ADAM17 inh: 9.6*; GRIN3A LBD mod: -2; ADAM10 inh: 17; ADAM10 counter: 10; ADAM17 confirm: 15*

How did Cc1cc(NC(=O)c2c(F)cccc2Cl)no1 do in these assays?
MPTP block: 0; SKN-1 inh: -3; ADAM17 inh: -4; GRIN3A LBD mod: -2; ADAM10 inh: -4; MT1-MMP act inh: 8

Results for C[C@H](CO)N1C[C@H](C)[C@@H](CN(C)C(=O)Nc2ccc3c(c2)OCO3)Oc2ccc(NC(=O)Nc3ccc(C(F)(F)F)cc3)cc2C1=O ?
MPTP block: 0; SKN-1 inh: 2; ADAM17 inh: 11*; GRIN3A LBD mod: 11*; ADAM10 inh: 19; MT1-MMP act inh: 20; ADAM10 counter: 21*; ADAM17 confirm: 15*

How did Cc1ccc(N/N=C/c2ccncc2)cc1 do in these assays?
MPTP block: 0; SKN-1 inh: 10; ADAM17 inh: 0; GRIN3A LBD mod: 3; ADAM10 inh: 1; MT1-MMP act inh: -1

What do the screens show for `Nc1ccc(N=Nc2ccccc2)c2cccnc12`?
MPTP block: 4; SKN-1 inh: 15; ADAM17 inh: 9.5*; GRIN3A LBD mod: -10; ADAM10 inh: 16; MT1-MMP act inh: 8; ADAM10 counter: 25*; ADAM17 confirm: 14*

How did CC(=O)N1c2ccc(S(=O)(=O)N3CCC(C(=O)Nc4cccc(C(F)(F)F)c4)CC3)cc2CC1C (configuration not stated) do in these assays?
MPTP block: 3; SKN-1 inh: -11; ADAM17 inh: 10*; GRIN3A LBD mod: 6; ADAM10 inh: 11; MT1-MMP act inh: 3; ADAM10 counter: 12; ADAM17 confirm: 9.4*

Results for CCCSc1ccc([C@@H]2[C@H]3C(=O)N(CC)C(=O)[C@H]3[C@]3(C(=O)OC)CCCN23)cc1 ?
MPTP block: 1; SKN-1 inh: -5; ADAM17 inh: 13*; GRIN3A LBD mod: 0; ADAM10 inh: 10; MT1-MMP act inh: -4; ADAM10 counter: 3; ADAM17 confirm: 3

How did O=C1Nc2ccccc2SC1c1ccccc1 (configuration not stated) do in these assays?
MPTP block: 0; SKN-1 inh: 2; ADAM17 inh: -4; GRIN3A LBD mod: 1; ADAM10 inh: 0; MT1-MMP act inh: 1

How did OC(c1ccc(-c2ccccc2)cc1)c1ncc(-c2ccc(C(F)(F)F)cc2)[nH]1 (configuration not stated) do in these assays?
MPTP block: 5; SKN-1 inh: 15; ADAM17 inh: 9.1*; ADAM10 inh: 6; MT1-MMP act inh: 1; ADAM10 counter: 23*; ADAM17 confirm: 13*

What do the screens show for `CC(C)Oc1ccc(C(=O)Nc2cccc(S(=O)(=O)N3CCCC3)c2)cc1`?
MPTP block: -1; SKN-1 inh: 4; ADAM17 inh: 9.0*; GRIN3A LBD mod: 0; ADAM10 inh: 13; MT1-MMP act inh: 4; ADAM10 counter: 6; ADAM17 confirm: 2

Results for CN(C)CCCNC(=O)c1ccc(-c2nc(-c3ccc(Cl)cc3)cs2)cc1 ?
MPTP block: -10; SKN-1 inh: 15; ADAM17 inh: -59; GRIN3A LBD mod: -1; ADAM10 inh: -223; MT1-MMP act inh: -10

How did COc1ccc(Cc2nnc(SCC(=O)Nc3ccc(C)cc3)n(N)c2=O)cc1 do in these assays?
MPTP block: 0; SKN-1 inh: 20; ADAM17 inh: 9.8*; GRIN3A LBD mod: 0; ADAM10 inh: 7; MT1-MMP act inh: -1; ADAM10 counter: 1; ADAM17 confirm: 1

What do the screens show for `OC(CSc1nnnn1-c1ccccc1)Cn1c2ccccc2c2ccccc21` (configuration not stated)?
MPTP block: 2; SKN-1 inh: 9; ADAM17 inh: 11*; ADAM10 inh: 7; MT1-MMP act inh: 4; ADAM10 counter: 15; ADAM17 confirm: 10*
